Sampled rows, rich in hits. Any-hit rate of the full collection: about 2.8%.
HEK293 NFkB inh: lowers PMA/ionomycin-induced NF-kB signal in HEK293 cells; HEK-293 NF-kB luciferase reporter, luminescence; inhibition, % at 3 µM; actives 0.21% (n = 62,000); AID 465;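 active means inhibition above the mean of all tested compounds plus 3 SD, cut at about 40% in these data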;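 further: 0% = stimulated DMSO wells and 100% = 10 µM reference inhibitor 5653914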
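Material: HEK-293 cells with stable firefly luciferase reporter driven by four HIV NF-kB elements / Also added: PMA plus ionomycin mix as NF-kB-activating stimulus / Compound dosing: 3 µM once, 0.30% DMSO / Times: 1 h pretreatment, 16 h stimulation, 37 °C / Signal: luminescence / Evaluation: per-plate % inhibition versus controls / Benchmarks: DMSO and 10 µM reference inhibitor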
SF-1 act: activators of human nuclear receptor SF-1 | Q13285 | CHO-K1 Gal4-SF-1 LBD luciferase reporter; % increase over DMSO SF-1-specific signal | activation, % at 10 µM | actives 1.9% (n = 65,000) | AID 522;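 active means activation above the mean activation of all tested compounds plus 3 SD, cut at about 50% in these data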
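Material: Gal4–SF-1 LBD one-hybrid luciferase reporter in CHO-K1 cells | Amount: 4,000 cells per well | Compound dosing: 10 µM single point, 1% DMSO | Schedule: 20 h compound treatment, 37 °C | Measured by: SteadyLite luciferase luminescence | Evaluation: Percent activation versus DMSO | Control set: DMSO-treated SF-1-transfected cells as negative, DMSO-treated mock-transfected cells lacking SF-1 as background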
RORa activator: activators of human nuclear receptor RORA | P35398 | CHO-K1 Gal4-RORA LBD luciferase reporter, luminescence; percent increase over mock-subtracted basal signal | activation, % at 10 µM | actives 1.5% (n = 65,000) | AID 560;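 active means activation above the mean of all tested compounds plus 3 SD, cut at about 49% in these data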;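 further: 0% = DMSO-treated RORA cells and 100% = added signal equal to DMSO minus mock-transfected cells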
Target sequence (P35398 whole entry, looked up, the tested form may be a part): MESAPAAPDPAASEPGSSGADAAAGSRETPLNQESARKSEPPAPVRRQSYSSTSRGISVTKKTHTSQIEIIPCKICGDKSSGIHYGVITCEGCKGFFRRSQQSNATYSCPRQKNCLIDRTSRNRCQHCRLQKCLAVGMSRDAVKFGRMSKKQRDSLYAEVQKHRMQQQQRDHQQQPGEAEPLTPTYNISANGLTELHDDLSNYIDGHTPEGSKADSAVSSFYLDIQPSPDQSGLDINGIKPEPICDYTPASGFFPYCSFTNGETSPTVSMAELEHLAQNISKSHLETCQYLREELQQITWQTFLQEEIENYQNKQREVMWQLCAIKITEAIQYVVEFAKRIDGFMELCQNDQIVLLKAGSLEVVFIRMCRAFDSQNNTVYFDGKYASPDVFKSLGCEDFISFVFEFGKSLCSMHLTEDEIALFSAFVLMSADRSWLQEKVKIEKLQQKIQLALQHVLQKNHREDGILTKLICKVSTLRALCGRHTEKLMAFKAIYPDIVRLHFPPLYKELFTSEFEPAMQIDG
Jurkat tox 60K: cytotoxic compounds reducing Jurkat cell viability | actives 1.2% (n = 56,000) | AID 463 | Jurkat E6.1 viability, ATP luminescence, 48 h | inhibition, % at 4 µM;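 active means inhibition above the mean inhibition of all tested compounds plus 3 SD, cut at about 28% in these data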
MT1-MMP txn act: activates MT1-MMP transcription | HT1080 MT1-MMP promoter luciferase reporter, luminescence, overnight; active compounds read high | activation factor at 10 µM | actives 0.16% (n = 86,000) | AID 750;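 active means activation factor of at least 2 for MT1-MMP transcription at 10 µM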
* hit, by the source's call; x = not tested or not shown.

SMILES	HEK293 NFkB inh	SF-1 act	RORa activator	Jurkat tox 60K	MT1-MMP txn act
C/C(=C\C(=O)O)CC(=O)O	x	-8.4	-17.1	x	1
COc1ccc(NS(=O)(=O)c2c(C)cc(C)cc2C)cc1	x	x	x	x	1.1
Cc1cccc(-n2ncc3c(N4CCC(C)CC4)ncnc32)c1	-41.4	70.1*	35.7	-1.4	x
CCCN(CCC)C1CC(=O)N(Cc2ccccc2)C1=O (centres undefined)	22.8	-7.2	-13.4	-9.5	1.1
CCOc1ccc(NC(=O)CN(C2CCCCC2)S(C)(=O)=O)cc1	x	x	x	x	1.2
c1ccc2nc3c(nc2c1)[nH]c1ccccc13	-32.2	81.2*	50.5*	8.0	1.2
Cc1cc(NC(=O)CCS(=O)(=O)c2nc(-c3ccccc3)cc(C(F)(F)F)n2)no1	7.9	-32.4	-36.5	32.7*	0.9
Clc1ccc(-n2ncc3c(NCc4ccco4)ncnc32)cc1	x	75.7*	65.3*	x	1.3
Cn1c(C(C#N)C(=O)c2ccco2)nc2ccccc21 (centres undefined)	-15.2	59.4*	67.2*	-4.4	1.9
CCN1C(=S)SC(=O)C1=C1C=C(C)N(Cc2ccco2)C(C)=C1	-39.8	52.9*	18.5	x	1.8
C=CCn1c(=O)n(CCC#N)c(=O)n(CCC#N)c1=O	7.9	11.0	-2.9	-0.6	1.2
Cc1cc(C)cc(NC(=O)CN(Cc2ccccc2)S(C)(=O)=O)c1	x	x	x	x	1.2
Cc1csc(NC(=O)c2cc3c(s2)CCCCC3)n1	x	x	x	x	0.6
O=C1C2C3C=CC(CO)(O3)C2C(=O)N1c1ccccc1-c1ccccc1 (centres undefined)	10.2	-18.3	-13.2	60.8*	1.1
CC(=O)c1cnc2cc(-c3ccc(C)cc3)nn2c1C	x	x	x	x	1.8
O=C(Cn1cnc2c(cnn2-c2ccc(F)cc2)c1=O)NCc1ccco1	-2.7	21.2	7.6	55.1*	x
COc1ccc(-c2nnc(SCCc3ccccc3)n2N)cc1	-4.3	17.5	-3.0	-3.1	1.3
O=C(Cc1ccc(Br)cc1)OCC(=O)c1ccc2c(c1)OCCO2	x	x	x	x	1.2
CCOC(=O)C1=C(C)N(C)C(C)=C(C(=O)OCC)C1c1ccccn1	11.8	-5.0	-6.3	-5.8	1.2
COc1ccc(CC(=O)Nc2nc(C)cs2)cc1OC	2.4	-2.7	-3.9	37.0*	1
O=C(O)CSc1nnc(-c2ccc3c(c2)OCO3)o1	x	x	x	x	1.1
Cc1nn(-c2ccccc2)c(C)c1C(=O)OCC(=O)NC12CC3CC(CC(C3)C1)C2	x	x	x	x	1.1
CCOc1ccc(Nc2cc(=O)n(C)c(=O)n2C)cc1	13.3	-3.6	5.1	-7.5	1.2
Cc1cccc(NC(=O)c2cnc3sccn3c2=O)c1C	-37.1	45.3	74.4*	6.9	1.5
CCCOC(=O)c1[nH]c2c(c1C)C(=O)CC(c1ccc(OC)c(OC)c1)C2 (centres undefined)	21.1	-0.1	29.8	x	1.1
SMILES	HEK293 NFkB inh	SF-1 act	RORa activator	Jurkat tox 60K	MT1-MMP txn act
Cc1ccc(S(=O)(=O)N(C#N)c2nc(C)cc(C)n2)cc1	x	x	x	x	1.3
O=C(c1ccccc1)c1ccc2nc[nH]c2c1	15.6	24.0	14.5	3.7	1.5
Cn1nc(CC(=O)N2CCN(c3ccccc3)CC2)c2ccccc2c1=O	-2.1	8.7	7.0	0.0	1.1
Cc1ccccc1Cn1ccc(NC(=O)c2onc(C)c2Cl)n1	-1.2	10.9	87.0*	-2.5	1.4
CCOc1ccccc1OCC(=O)Nc1ccc(S(=O)(=O)Nc2nc(C)cc(C)n2)cc1	14.9	-14.9	-12.4	x	x
CCC(=O)Nc1ccc(-c2nn3c(C)nnc3s2)cc1	1.9	36.0	2.3	-3.1	1.3
O=C(Nc1nnc(C2CCCC2)s1)C1CCC1	-6.7	-5.7	-6.8	1.5	1.3
COc1cc(C2C(C#N)=C(N)Oc3cc(N(C)C)ccc32)cc2c1OCO2 (centres undefined)	63.0*	-59.0	-17.1	15.4	0.5
CCOC(=O)c1c(CN2CCN(Cc3ccccc3)CC2)n(C)c2cc(Br)c(OC)cc12	x	x	x	x	1.1
COc1ccc(C2CC2/C(C)=N/OC(=O)c2cccs2)cc1 (centres undefined)	x	x	x	x	1.2
Cc1cc(Cl)ccc1OCCCC(=O)NO	-7.0	-5.5	-4.1	93.3*	1.3
Cc1ccc(C)c(NS(=O)(=O)c2ccc(OCC(=O)NCc3ccco3)cc2)c1	8.5	-5.1	-5.7	-1.3	1.1
Cc1ccc(-n2nnc3ccccc3c2=O)cc1C	-8.1	53.8*	27.5	-2.4	1.4
